The record followed here is paper PMC6044948 (ACS Omega, 2017).

The solubility is the dissolved amount per volume that the medium holds. One may read the IC50 as the concentration at which inhibition is half-maximal. A lower IC50 goes with higher potency.

Structures are written as SMILES. In brackets after ≈: the same amount, converted by molar mass.

Data set [1] in a line: Intrinsic solubility of CPT/HCPT. The class given is physicochemical. The settings on record: PBS (CPT); NaD2PO4 buffer (HCPT), aqueous buffer, thermodynamic from solid. An outline of the steps: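 Excess solid stirred at room temperature, then undissolved material removed by centrifugation. In PBS: stirred 6 h; supernatant quantified by UV–vis against an absorbance standard curve. In NaD2PO4 (10 mM, pD 7.4): stirred 3 h; supernatant quantified by 1H NMR integration against a known concentration of 1,3,5-benzenetricarboxylic acid as internal reference.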

Data set [2] in a line: Solubility enhancement assay with WP6. It counts as physicochemical. The settings on record: for solubility at 3 h: NaD2PO4 buffer with WP6, pH 7.4; for solubility enhancement in the presence of WP6: versus intrinsic solubility. An outline of the steps:
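Excess solid test compound stirred 3 h at room temperature in NaD2PO4 (10 mM, pD 7.4) containing a known concentration of pillararene host. Undissolved drug removed by centrifugation. Supernatant drug quantified by 1H NMR integration against subsequently added 1,3,5-benzenetricarboxylic acid as internal reference. Each point in triplicate; phase solubility diagrams plotted; enhancement taken relative to intrinsic solubility.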

For a further data set, the system named is Hela cells. Description: In vitro cytotoxicity against cancer cells, CCK-8 assay. The class given is cell-based. The settings on record: Homo sapiens, 24 h. An outline of the steps: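 HeLa cells seeded at 4 × 10^3/well and cultured 12 h, then given fresh medium with free test compound, pillararene host alone, or host-loaded test compound for 24 h. Drug range 5 × 10–4–5 × 101 μM; host alone 5 × 10–3–5 × 102 μM. CCK-8 added for 3 h, OD read at 450 nm. Viability was set relative to a medium-only control (100%). IC50 is the concentration giving 50% viability. Mean ± SD, n = 6; Student's t test.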

With `CC[C@@]1(O)C(=O)OCc2c1cc1n(c2=O)Cc2cc3ccccc3nc2-1` [CPT, 20-(S)-camptothecin], in data set [1], the solubility came out at 5 µM (≈ 1.74 µg/mL). Further, in data set [2], the solubility at 3 h is above 1000 µM and the “solubility enhancement in the presence of WP6” value turned out to be 380 times. Further, the IC50 with Hela cells came out at 800 nM.
The corresponding values for `CC[C@@]1(O)C(=O)OCc2c1cc1n(c2=O)Cc2cc3cc(O)ccc3nc2-1` [HCPT, 10-hydroxycamptothecin] are 29 µM (≈ 10.6 µg/mL), above 1000 µM, 40 times and 1300 nM.
